In ChEMBL document CHEMBL5252523, “Searching for New Leads for Tuberculosis: Design, Synthesis, and Biological Evaluation of Novel 2-Quinolin-4-yloxyacetamides” (J Med Chem, 2016):
Values after ≈ are worked out from the molar mass of the structure shown.

Tests used:
[1] = Chromatographic hydrophobicity index, log D of the compound in phosphate buffer at pH 7.4 by UV-HPLC analysis; type: physicochemical
[2] = Artificial membrane permeability of the compound incubated for 3 hrs by HPLC analysis; type: ADME; settings: PAMPA, read-out: permeability
[3] = Kinetic aqueous solubility of compound in phosphate buffer at pH 7.4 incubated for 1 hrs by CLND assay; type: physicochemical; settings: read-out: Kinetic_solubility
[4] = tested on: Mycobacterium tuberculosis; assay: Antimycobacterial activity against Mycobacterium tuberculosis H37Rv ATCC 25618 assessed as inhibition of microbial growth incubated for 6 days by resazurin based assay; type: functional; settings: H37Rv ATCC 25618, 144 h, time 6 day
How it was run: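 Ten two-fold dilutions made in neat DMSO, tested in Middlebrook 7H9 with the H37Rv inoculum. Controls: isoniazid from 4 μg/ml as positive control; rifampicin 1 μM as no-growth control. Plates sat sealed at 37 °C without shaking for 6 days.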

[5] = Cytotoxicity against human HepG2 cells assessed as cell growth inhibition incubated for 48 hrs by CellTiter-Glo reagent based analysis; type: toxicity
How it was run: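 HepG2 cells kept in Eagle's MEM with 10% heat-inactivated FBS, 1% NEAA and penicillin/streptomycin, seeded at ~3000 cells/well onto pre-dispensed compound. Incubation was 48 h at 37 °C, 5% CO2. Plates were equilibrated to room temperature, CellTiter-Glo was added, and ATP luminescence was read after 10 min as the viability read-out.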

SMILES	chromatographic logD [1]	Papp at 3 h [2] [×10⁻⁶ cm/s]	solubility kinetic at 1 h [3] [µM]	MIC [4] [µM]	IC50 at 48 h [5] [µM]
COc1ccc2nc(C)cc(OCC(=O)NNC(=O)c3ccncc3)c2c1	1.48	3.3	≥ 375	62	> 100
COc1ccc2nc(C)cc(OCC(=O)Nc3ccccc3)c2c1	4.28	37	63 (≈ 20.3 µg/mL)	2	39.8
CSc1ccc2nc(C)cc(OCC(=O)Nc3cc(C)cc(C)c3)c2c1	6.42	–	3 (≈ 1.1 µg/mL)	> 125	> 100
COc1cc2nc(C)cc(OCC(=O)Nc3cc(C)cc(C)c3)c2cc1OC	4.84	60.5	–	> 250	10
COc1ccc2nc(C)cc(OCC(=O)Nc3ccc(F)cc3)c2c1	4.49	23	104 (≈ 35.4 µg/mL)	12	63.1
COc1ccc2nc(C)cc(OCC(=O)Nc3cc(OC)c(OC)c(OC)c3)c2c1	3.95	62	34 (≈ 14 µg/mL)	62	> 100
COc1ccc2nc(C)cc(OCC(=O)Nc3cc(C)c(OC)c(C)c3)c2c1	4.99	32	17 (≈ 6.47 µg/mL)	1	7.94
COc1ccc2nc(C)cc(OC3CCN(c4ccccc4)C3=O)c2c1 (stereo not given)	4.99	55	215 (≈ 74.9 µg/mL)	125	100
COc1ccc2nc(C)cc(OCC(=O)Nc3c(C)cccc3C)c2c1	4.55	63	112 (≈ 39.2 µg/mL)	125	> 100
COc1ccc2nc(C)cc(OCc3ccc4ccccc4n3)c2c1	5.48	47	21 (≈ 6.94 µg/mL)	32	31.6
CCCc1cc(OCC(=O)Nc2cc(C)cc(C)c2)c2cc(OC)ccc2n1	6.44	–	12 (≈ 4.54 µg/mL)	> 250	12.6
COc1ccc2nc(C)cc(OC(C)C(=O)Nc3cc(C)cc(C)c3)c2c1 (stereo not given)	5.76	32	61 (≈ 22.2 µg/mL)	125	39.8
Cc1cc(C)cc(NC(=O)COc2cc(C(F)(F)F)nc3ccc(OC(F)(F)F)cc23)c1	7.96	< 0.3	34 (≈ 15.6 µg/mL)	> 250	> 100
COc1ccc2nc(C)cc(OCC(=O)Nc3ccc(S(=O)(=O)Nc4cc(C)on4)cc3)c2c1	2.2	1.5	≥ 381	125	> 100
COc1ccc2nc(C)cc(OCc3nc4ccccc4[nH]3)c2c1	3.59	–	13 (≈ 4.15 µg/mL)	16	> 100
COc1ccc2nc(C)cc(OCC(=O)Nc3noc(C)c3C)c2c1	3.3	62.5	196 (≈ 66.7 µg/mL)	187	> 100
COc1ccc2nc(C)cc(OCC(=O)NC3CONC3=O)c2c1 (stereo not given)	0.79	< 1	≥ 166	> 125	> 100
CCC(Oc1cc(C)nc2ccc(OC)cc12)C(=O)Nc1cc(C)cc(C)c1 (stereo not given)	6.28	39	123 (≈ 46.6 µg/mL)	> 250	79.4
COc1ccc2nc(C)cc(OCC(=O)Nc3ccccn3)c2c1	3.49	48	29 (≈ 9.38 µg/mL)	15.7	> 100
COc1ccc2nc(C)cc(OC(C(=O)Nc3cc(C)cc(C)c3)c3ccccc3)c2c1 (stereo not given)	7.13	< 3	2 (≈ 0.853 µg/mL)	> 125	> 100
COc1ccc2nc(C)cc(OCC(=O)Nc3ccc(Cl)c(C(F)(F)F)c3)c2c1	6.22	–	17 (≈ 7.22 µg/mL)	47	79.4
COc1ccc2nc(C)cc(OCC(=O)Nc3cccnc3)c2c1	2.46	33	32 (≈ 10.3 µg/mL)	62.5	> 100
COc1ccc2nc(C)cc(OCC(=O)Nc3cc(C)nc(C)n3)c2c1	3.24	1.2	5 (≈ 1.76 µg/mL)	> 250	> 100
COc1ccc2nc(C)cc(OCC(=O)Nc3ccc(Br)c(C)c3)c2c1	5.95	–	< 1	3.9	15.8

SMILES	chromatographic logD [1]	Papp at 3 h [2] [×10⁻⁶ cm/s]	solubility kinetic at 1 h [3] [µM]	MIC [4] [µM]	IC50 at 48 h [5] [µM]
COc1ccc2nc(C)cc(NC(=O)C(=O)Nc3cc(C)cc(C)c3)c2c1	6.47	–	10 (≈ 3.63 µg/mL)	> 125	> 100
Cc1cc(C)cc(NC(=O)COc2cc(C)nc3ccc(OC(F)(F)F)cc23)c1	6.79	< 3	–	> 250	> 100
Cc1cc(C)cc(NC(=O)COc2cc(C)nc3ccc(Cl)cc23)c1	6.38	–	8 (≈ 2.84 µg/mL)	40	> 100
COc1ccc2nc(C)cc(OCC(=O)Nc3ccc(Cl)c(OC)c3)c2c1	5.09	57	13 (≈ 5.03 µg/mL)	> 125	> 100
COc1ccc2nc(C)cc(OCC(=O)Nc3ccncn3)c2c1	2.53	52.5	27.5 (≈ 8.92 µg/mL)	> 250	> 100
CCOc1ccc2nc(C(F)(F)F)cc(OCC(=O)Nc3cc(C)cc(C)c3)c2c1	7.55	< 0.3	< 1	> 250	> 100
COc1ccc2nc(C)cc(OCC(=O)NCc3cc(C)cc(C)c3)c2c1	5.25	< 0.3	92 (≈ 33.5 µg/mL)	31	> 100
COc1ccc2nc(C(F)(F)F)cc(OCC(=O)Nc3cc(C)cc(C)c3)c2c1	7.02	< 1	15 (≈ 6.07 µg/mL)	> 250	> 100
Cc1cc(C)cc(NC(=O)COc2cc(C(F)(F)F)nc3c(C(F)(F)F)cccc23)c1	7.73	< 1	< 1	> 250	> 100
COc1ccc2nc(C)cc(OCC(=O)Nc3nc(C)c(C)s3)c2c1	4.24	44	31.5 (≈ 11.3 µg/mL)	62	> 100
Cc1cc(C)cc(NC(=O)COc2cc(C)nc3ccccc23)c1	5.39	37	55 (≈ 17.6 µg/mL)	24	> 100
CCOc1ccc2nc(C)cc(OCC(=O)Nc3cc(C)cc(C)c3)c2c1	5.98	< 3	–	> 250	> 100
Cc1cc(C)cc(NC(=O)COc2cc(C)nc3ccc(F)cc23)c1	5.79	31	28 (≈ 9.47 µg/mL)	15.6	63.1
COc1ccc2c(OCC(=O)Nc3cc(C)cc(C)c3)cc(C)nc2c1	5.59	–	–	> 250	50.1
Cc1cc(C)cc(NC(=O)COc2cc(C)nc3ccc(OCc4ccccc4)cc23)c1	7.03	< 1	< 1	> 250	> 100
COc1ccc2nc(C)cc(OCC(=O)Nc3ccncc3)c2c1	2.5	56	91.5 (≈ 29.6 µg/mL)	> 250	> 100
COc1ccc2nc(C)c(NC(=O)C(=O)Nc3cc(C)cc(C)c3)c(O)c2c1	3.76	–	10 (≈ 3.79 µg/mL)	> 125	> 100
COc1ccc2nc(C)cc(OCC(=O)N(C)c3cc(C)cc(C)c3)c2c1	5.47	30	373 (≈ 136 µg/mL)	109	50.1
COc1ccc2nc(C)cc(OCC(=O)Nc3cc(OC)c(Cl)cc3OC)c2c1	5.8	–	3 (≈ 1.25 µg/mL)	> 125	> 100
Cc1cc(C)cc(NC(=O)COc2cc(C)nc3ccc(C(F)(F)F)cc23)c1	6.67	< 3	10 (≈ 3.88 µg/mL)	> 250	> 100
COc1ccc2nc(C)cc(NCC(=O)Nc3cc(C)cc(C)c3)c2c1	3.59	31	204 (≈ 71.3 µg/mL)	47	6.31
COc1ccc2nc(C)c3nc(C(=S)Nc4cc(C)cc(C)c4)sc3c2c1	–	< 3	35 (≈ 13.8 µg/mL)	> 125	> 100
COc1ccc2nc(C)cc(OCC(=O)Nc3nccs3)c2c1	3.2	112	54 (≈ 17.8 µg/mL)	> 250	> 100
